Measurements from ChEMBL document CHEMBL1133108, “Neurosteroid analogues. 8. Structure-activity studies of N-acylated 17a-aza-D-homosteroid analogues of the anesthetic steroids (3alpha, 5alpha)- and (3alpha,5beta)-3-hydroxypregnan-20-one” (J Med Chem, 2000).

Experiments:
[1] = target: GABA-A receptor; anion channel; assay: Displacement of […]-tert-butylbicyclophosphorothionate (TBPS) from Gamma-aminobutyric acid A (GABA-A) receptor of rat brain membranes; type: cell membranes, Membrane
Outline: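 Noncompetitive displacement of [35S]TBPS from the picrotoxin site in rat brain membranes. Full concentration-response curves were fitted for IC50. Data come from duplicate experiments, each run in triplicate, with mean ± SEM reported. Hill coefficients are given.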

[2] = target: T1, GABA-A receptor; alpha-1/beta-2/gamma-2 (Rattus norvegicus) (UniProt P18508+P62813+P63138); assay: Electrophysiological effect on rat alpha-1-beta-2-gamma-2 GABA-A receptor subunits expressed in xenopus laevis oocytes at 0.1 uM; type: functional, cell-based; conditions: Oocyte
Outline: (§1)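 Oocytes express rat α1β2γ2 GABAA receptors. The control response uses 2 μM GABA. Steroid is co-applied at 0.1, 1 or 10 μM. The value is the ratio of current with steroid to current without it. N = 3–6 (12 for one reference steroid), mean ± SEM. These are not full concentration-response curves.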

[3] = target: T1, GABA-A receptor; alpha-1/beta-2/gamma-2 (Rattus norvegicus); assay: Electrophysiological effect on rat alpha-1-beta-2-gamma-2 GABA-A receptor subunits expressed in xenopus laevis oocytes at 10 uM in the absence of GABA; type: functional, cell-based; conditions: Oocyte
Outline: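 Rat α1β2γ2 GABAA receptors are expressed in Xenopus oocytes. Steroid at 10 μM is applied alone, without GABA, and the directly gated current is measured. The value is the ratio of steroid-only current to the 2 μM GABA control current. N = 3–6 (12 for one reference steroid), mean ± SEM.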

[4] = target: T1, GABA-A receptor; alpha-1/beta-2/gamma-2 (Rattus norvegicus); assay: Electrophysiological effect on rat alpha-1-beta-2-gamma-2 GABA-A receptor subunits expressed in xenopus laevis oocytes at 10 uM; type: functional, cell-based; conditions: Oocyte; outline: as §1
[5] = target: T1, GABA-A receptor; alpha-1/beta-2/gamma-2 (Rattus norvegicus); assay: Electrophysiological effect on rat alpha-1-beta-2-gamma-2 GABA-A receptor subunits expressed in xenopus laevis oocytes at 1 uM; type: functional, cell-based; conditions: Oocyte; outline: as §1

Compound: C[C@]12CCC3C(CC[C@H]4C[C@H](O)CC[C@]34C)C1CCCN2C(=O)CO (some centres undefined)
- IC50 [1]: 45 nM
- Activity [2]: 1.17
- Activity [3]: 0.49
- Activity [4]: 8.09
- Activity [5]: 1.73

Compound: CC(=O)[C@H]1CC[C@H]2[C@@H]3CC[C@@H]4C[C@H](O)CC[C@]4(C)[C@H]3CC[C@]12C [ELTANOLONE]
- IC50 [1]: 71 nM
- Activity [2]: 0.97
- Activity [3]: 0.01
- Activity [4]: 4.3
- Activity [5]: 1.92

Compound: C[C@]12CC[C@@H](O)C[C@@H]1CC[C@@H]1[C@@H]2CC[C@]2(C)[C@@H](C(=O)CO)CC[C@@H]12
- IC50 [1]: 39 nM
- Activity [2]: 1.3
- Activity [3]: 1.67
- Activity [4]: 11.8
- Activity [5]: 4.55

Compound: CC(=O)N1CCCC2C3CC[C@@H]4C[C@H](O)CC[C@]4(C)C3CC[C@@]21C (some centres undefined)
- Activity [2]: 1.37
- Activity [3]: 0.01
- Activity [4]: 1.18
- Activity [5]: 1.04

Compound: C[C@]12CCC3C(CC[C@@H]4C[C@H](O)CC[C@]34C)C1CCCN2C(=O)C(F)(F)F (some centres undefined)
- IC50 [1]: 6220 nM
- Activity [2]: 0.98
- Activity [3]: 0.02
- Activity [4]: 1.12
- Activity [5]: 0.96

Compound: CC(=O)N1CCCC2C3CC[C@H]4C[C@](C)(O)CC[C@]4(C)C3CC[C@@]21C (some centres undefined)
- IC50 [1]: 2610 nM
- Activity [2]: 0.96
- Activity [3]: 0.05
- Activity [4]: 1.99
- Activity [5]: 1.04

Compound: CC(=O)N1CCCC2C3CC[C@H]4C[C@H](O)CC[C@]4(C)C3CC[C@@]21C (some centres undefined)
- IC50 [1]: 200 nM
- Activity [2]: 1.21
- Activity [3]: 0.05
- Activity [4]: 3.74
- Activity [5]: 1.66

Compound: C[C@]12CCC3C(CC[C@H]4C[C@H](O)CC[C@]34C)C1CCCN2C(=O)C(F)(F)F (some centres undefined)
- IC50 [1]: 430 nM
- Activity [2]: 1.11
- Activity [3]: 0.5
- Activity [4]: 10.1
- Activity [5]: 1.91

Compound: CC(=O)[C@H]1CC[C@H]2[C@@H]3CC[C@H]4C[C@H](O)CC[C@]4(C)[C@H]3CC[C@]12C [BREXANOLONE]
- IC50 [1]: 74 nM
- Activity [2]: 1.26
- Activity [3]: 0.37
- Activity [4]: 9.65
- Activity [5]: 3.89

Compound: C[C@]12CCC3C(CC[C@@H]4C[C@H](O)CC[C@]34C)C1CCCN2C(=O)CO (some centres undefined)
- IC50 [1]: 930 nM
- Activity [2]: 1.36
- Activity [3]: 0.1
- Activity [4]: 3.87
- Activity [5]: 1.57

Compound: C[C@@]1(O)CC[C@]2(C)C3CC[C@@]4(C)C(CCCN4C(=O)CO)C3CC[C@H]2C1 (some centres undefined)
- IC50 [1]: 550 nM
- Activity [2]: 1
- Activity [3]: 0.2
- Activity [4]: 6.5
- Activity [5]: 1.22

Compound: C[C@]12CC[C@@H](O)C[C@H]1CC[C@@H]1[C@@H]2CC[C@]2(C)[C@@H](C(=O)CO)CC[C@@H]12
- IC50 [1]: 120 nM
- Activity [2]: 1.21
- Activity [3]: 0.19
- Activity [4]: 5.43
- Activity [5]: 2.37
